Measured values taken from PubChem BioAssay.
Results filed as inconclusive are left out.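 The calls were made as follows, unless noted: active = viability increase at or above a cutoff of the median across tested compounds plus 3 SD (cut at about 8.5% in these data, passing the limit was not always enough); inconclusive = some gains above the cutoff, reason not given; inactive = the rest.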

Tests used:
[1] = S. cerevisiae growth inhibition in permissive medium (OD615), pilot counter-assay for S. cerevisiae lifespan shortening project, permissive growth control (AID 705;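 active = growth inhibition above 25% in both replicates, a cutoff set 3 SD above the mean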); conditions: OD615, 24 h, at 10 µM, active compounds read high
How it was run: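 Timing: 24 h exposure, 30 °C / Material: Saccharomyces cerevisiae strain carrying genetically modified DeaD replicative-lifespan system / Signal: OD at 615 nm / Compound: 10 µM single dose, 0.25% DMSO / Medium: SC raffinose/galactose permissive medium / Evaluation: reduction in yeast growth (OD615)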

[2] = S. cerevisiae growth inhibition in restrictive medium, OD615, pilot screen, restrictive growth control, yeast lifespan reduction project (AID 706;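 active = growth inhibition above a set limit, 3 SD over mean compound inhibition, in both replicates, cut at about 43% in these data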;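 also: modified DeaD lifespan yeast strain shifted to restrictive glucose medium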); conditions: OD615, 48 h, at 10 µM, active compounds read high
How it was run: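 System: Engineered S. cerevisiae DeaD strain | Detection: OD615 | Buffer or medium: CSMM-D glucose medium | Doses: 10 µM compound, 0.25% DMSO | Timing: 4 h pre-growth plus 48 h compound exposure, 30 °C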

[3] = doxorubicin toxicity protection in MRP-1 cells – H69AR cells, CellTiter-Glo, duplicate, MRP-1 activator project, pilot screen (AID 807); conditions: H69AR viability with doxorubicin, CellTiter-Glo luminescence; at 10 µM; active compounds read high;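 also: compound pretreatment 18-22 h then 72 h combined with doxorubicin; 0% = doxorubicin alone and 100% = vehicle without doxorubicin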
[4] = viability of HCT116 without oncogenic beta-catenin – human colon tumor cells, pilot screen (AID 823;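 active = cell viability at or below a set limit in both duplicate runs, the limit being the all-compound median minus 4 SD, cut at about 23% in these data, passing the limit was not always enough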;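 also: 0% = wells killed by 20 µM Hyamine and 100% = untreated DMSO cell wells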); conditions: HCT116 beta-catenin knockout viability, CellTiter-Glo, 60 h; at 10 µM; active compounds read low
[5] = viability of PTEN-null HCT116 cells – cell-based, HCT116 clonal line, CellTiter-Glo, pilot screen (AID 824;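 active = viability at or below 27.92% in each of two runs, the all-compound median minus 4 SD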;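 also: 0% = 20 µM Hyamine control and 100% = vehicle cell control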); conditions: HCT116 PTEN-deleted viability, 60 h, at 10 µM, active compounds read low
[6] = RAM pathway blockade in budding yeast – dse1pr::URA3 reporter, 5-FOA selection, pilot screen (AID 869;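 active = inhibition over a set limit, the all-compound mean plus 3 SD, in both replicate runs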;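 also: 0% = DMSO wells with no growth and 100% = 10 µM 1-NA-PP1 with full growth; RAM network block rescues cells from 5-FOA so hits raise OD615 growth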); conditions: S. cerevisiae dse1pr::URA3 5-FOA growth, OD615, 2 d; at 10 µM; active compounds read high; strain carries analog-sensitive mutant Cbk1 kinase
[7] = RAM signaling pathway blockade in yeast – S. cerevisiae, Pdr1DBD-CYC8 efflux-inhibited sensitized strain, primary screen (AID 1298;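 active = RAM network inhibition above 8.4% in each of two replicates, 3 SD over the compound average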;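 also: 0% = DMSO untreated cells without growth and 100% = 10 µM 1-NA-PP1 full growth; higher means more yeast growth rescued from 5-FOA killing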); conditions: S. cerevisiae cbk1-as DSE1-URA3 strain, 5-FOA growth OD615, 2 d; at 50 µM; active compounds read high

CCOC(=O)COc1cccc2c(=O)n(CC(=O)N3CCN(C(=O)OCC)CC3)ccc12
inactive: growth inhibition [1] -4.37% | growth inhibition [2] -7.13% | viability increase [3] -2.1% | viability [4] 104% | viability [5] 96.1% | inhibition [6] 1.04% | RAM network inhibition [7] 4.18%

COc1ccc(C2C(C#N)=C(N)Oc3n[nH]c(C)c32)cc1Cn1nnc2ccccc21 (configuration not stated)
inactive: growth inhibition [1] 2.33% | growth inhibition [2] -0.6% | viability increase [3] -5.95% | viability [4] 75.7% | viability [5] 77.9% | inhibition [6] 1.26% | RAM network inhibition [7] 7.2%

CCC(=O)c1cc2c(cc1NC(=O)c1cccs1)OCCO2
inactive: growth inhibition [1] -5.85% | growth inhibition [2] -7.54% | viability increase [3] -6.83% | viability [4] 69.2% | viability [5] 75.2% | inhibition [6] 1.38% | RAM network inhibition [7] 9.21%

CC(C)CC(=O)Nc1ccc(C(=O)COc2ccc(-c3nnco3)cc2)cc1
inactive: growth inhibition [1] -0.165% | growth inhibition [2] -0.795% | viability increase [3] 0.84% | viability [4] 88% | viability [5] 87% | inhibition [6] 0.965% | RAM network inhibition [7] 2.46%

COc1ccc(C2CC(C(F)(F)F)n3nc(C(=O)O)c(Cl)c3N2)cc1OC (configuration not stated)
inactive: growth inhibition [1] -2.51% | growth inhibition [2] -1.92% | viability increase [3] 0.25% | viability [4] 105% | viability [5] 97.6% | inhibition [6] 0.77% | RAM network inhibition [7] 2.86%

CCOc1ccc(N(CC(=O)NCc2ccccc2)S(C)(=O)=O)cc1
inactive: growth inhibition [1] -0.02% | growth inhibition [2] -4.28% | viability increase [3] -1.14% | viability [4] 103% | viability [5] 101% | inhibition [6] 0.535% | RAM network inhibition [7] -0.46%

OC1CC(c2ccco2)NC2(CCCCC2)C1 (configuration not stated)
inactive: growth inhibition [1] -4.09% | growth inhibition [2] 1.06% | viability increase [3] -1.66% | viability [4] 97.2% | viability [5] 94.6% | inhibition [6] 0.39% | RAM network inhibition [7] 2.73%

CCOc1ccccc1C1C(C(N)=O)=C(C)Nc2nc(CCCO)nn21 (configuration not stated)
inactive: growth inhibition [1] -13.8% | growth inhibition [2] 2.83% | viability increase [3] -1.39% | viability [4] 100% | viability [5] 102% | inhibition [6] 2.46% | RAM network inhibition [7] -1.1%

O=c1c2cnn(-c3ccccc3)c2ncn1Cc1ccccc1F
inactive: growth inhibition [1] -1.06% | growth inhibition [2] 9.05% | viability increase [3] -0.65% | viability [4] 93% | viability [5] 88.6% | inhibition [6] -0.06% | RAM network inhibition [7] 4.95%

CC(=O)c1ccc(OCC(O)CN2CCC(C)CC2)cc1 (configuration not stated)
inactive: growth inhibition [1] -0.26% | growth inhibition [2] 9.25% | viability increase [3] -0.16% | viability [4] 101% | viability [5] 101% | inhibition [6] 0.54% | RAM network inhibition [7] -2.94%

O=C(Nc1nc2cc3c(cc2s1)OCO3)C1=COCCO1
inactive: growth inhibition [1] -9.14% | growth inhibition [2] -31.3% | viability increase [3] -6.84% | viability [4] 45.8% | viability [5] 41.3% | inhibition [6] 1.75% | RAM network inhibition [7] 5.3%

COc1ccc(N(CC(=O)NCc2ccco2)S(=O)(=O)c2c(C)nn(C)c2C)cc1
inactive: growth inhibition [1] -11% | growth inhibition [2] -12.6% | viability increase [3] -4.02% | viability [4] 89.8% | viability [5] 92.6% | inhibition [6] 0.185% | RAM network inhibition [7] 0.73%

COc1ccc(OC)c(N(CC(=O)NCCSc2ccccc2)S(C)(=O)=O)c1
inactive: growth inhibition [1] -4.86% | growth inhibition [2] -9.71% | viability increase [3] -3.1% | viability [4] 96.9% | viability [5] 95.5% | inhibition [6] 0.23% | RAM network inhibition [7] 4.35%

C=CCN(c1ccccc1)S(=O)(=O)c1ccc2c(c1)oc(=O)n2C
inactive: growth inhibition [1] -15.1% | growth inhibition [2] -18.7% | viability increase [3] -2.65% | viability [4] 98.7% | viability [5] 87.6% | inhibition [6] 2.14% | RAM network inhibition [7] 3.12%

COc1ccc(C2C=C(c3ccc(C)c(C)c3)Nc3ncnn32)c(OC)c1OC (configuration not stated)
inactive: growth inhibition [1] -5.12% | growth inhibition [2] 11.7% | viability increase [3] -4.29% | viability [4] 40.4% | viability [5] 34.3% | inhibition [6] 0.775% | RAM network inhibition [7] -1.46%

OC(COc1ccc(Cl)c2ccccc12)CN1CCN(c2ccccn2)CC1 (configuration not stated)
inactive: growth inhibition [1] -5.89% | growth inhibition [2] -11.6% | viability increase [3] -3.19% | viability [4] 94.9% | viability [5] 95.2% | inhibition [6] -0.275% | RAM network inhibition [7] 4.46%
